Assay in all cases: Sulforhodamine B
One assay deals with MCF7 cell line. The format is cell-based, human. To be noted: Homo sapiens, MCF7, 48 h, read-out: Percentage of cell growth inhibition at [100 μM] MCF7. In outline:
(§1)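 Carcinoma lines came from the National Cancer Institute, Cairo, and were grown as monolayers in DMEM with 10% FBS and 1% penicillin–streptomycin. Final DMSO was ≤0.1% (v/v). Cells were treated for 48 h either at a single 100 μM dose (% growth inhibition) or at 0, 6.25, 12.5, 25 and 50 μM. SRB staining was read at 570 nm as % viability. IC50 came from dose–response curve fitting.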

Another assay relates to HCT116 cell line. The format is cell-based, human. The settings on record: Homo sapiens, HCT-116, 48 h, read-out: Percentage of cell growth inhibition at [100 μM] HCT116. The method in brief: as §1
The subject of assay [1] is HDF cell line (Human Dermal Fibroblasts). The format is cell-based. To be noted: Homo sapiens, HDF, 48 h, read-out: Percentage of cell growth inhibition at [100 μM] HDF. In outline:
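Normal human dermal fibroblasts came from the National Cancer Institute, Cairo. Final DMSO was ≤0.1% (v/v). Cells were exposed to the test compound at a single 100 μM dose for 48 h. Growth inhibition was measured by the sulforhodamine-B method, with absorbance read at 570 nm and expressed as percentage of cell viability.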

Another assay concerns HEPG2 cell line. The format is cell-based, human. To be noted: Homo sapiens, HepG2, 48 h, read-out: Percentage of cell growth inhibition at [100 μM] HEPG2. In outline: as §1

In article PMC11310838 (RSC Advances, 2024) one finds inhibition data, which are given here for 14 molecules.

Consider `NC(=S)NN=Cc1ccc(OCC(=O)N2CCN(C(=O)COc3ccc(C=NNC(N)=S)cc3)CC2)cc1` [Compound 7a, 1,1′-(Piperazine-1,4-diyl)bis(2-(4-(2-carbamothioylhydrazono)methylphenoxy)ethanone)], for which the inhibition at 100 µM in the assay with MCF7 cell line was determined as 85.3 ± 5.2%; in the assay with HCT116 cell line it was 86.2 ± 5.33%; in assay [1], 45.1 ± 30.1%; in the assay with HEPG2 cell line it was 83.3 ± 7.47%.

For `Cc1nc(NN=Cc2ccc(OCC(=O)N3CCN(C(=O)COc4ccc(C=NNc5nc(C)c(N=Nc6ccc(F)cc6)s5)cc4)CC3)cc2)sc1N=Nc1ccc(F)cc1` [Compound 9c, 1,1′-(Piperazine-1,4-diyl)bis(2-(4-(((4-methyl-5-(4-fluorophenylazo)thiazol-2-yl)hydrazono)-methyl)phenoxy)ethanone)], the inhibition at 100 µM worked out at 90.3 ± 1.3% with MCF7 cell line, 87.2 ± 4.53% in the assay on HCT116 cell line, 67.7 ± 11.5% in assay [1] and 77.2 ± 3.1% in the assay with HEPG2 cell line.

With `Cc1nc(NN=Cc2ccc(OCC(=O)N3CCN(C(=O)COc4ccc(C=NNc5nc(C)c(N=Nc6ccc(Cl)cc6)s5)cc4)CC3)cc2)sc1N=Nc1ccc(Cl)cc1` [Compound 9d, 1,1′-(Piperazine-1,4-diyl)bis(2-(4-(((4-methyl-5-(4-chlorophenylazo)thiazol-2-yl)hydrazono)-methyl)phenoxy)ethanone)], the inhibition at 100 µM with MCF7 cell line came to 90.5 ± 1.99%; in the assay with HCT116 cell line it was 89.1 ± 2.04%; in assay [1], 57.7 ± 18%; with HEPG2 cell line it was 73.1 ± 5.28%.

`Cc1ccc(N=Nc2sc(NN=Cc3ccccc3OCC(=O)N3CCN(C(=O)COc4ccccc4C=NNc4nc(C)c(N=Nc5ccc(C)cc5)s4)CC3)nc2C)cc1` [Compound 9f, 1,1′-(Piperazine-1,4-diyl)bis(2-(2-(((4-methyl-5-(4-tolylazo)thiazol-2-yl)hydrazono)methyl)-phenoxy)ethanone)]: the inhibition at 100 µM with MCF7 cell line came to 85.5 ± 2.11%; in the assay on HCT116 cell line it was 85.4 ± 6.41%; in assay [1], 78.3 ± 3.64%; in the assay with HEPG2 cell line it was 93.5 ± 2.07%.

For `Cc1nc(NN=Cc2ccccc2OCC(=O)N2CCN(C(=O)COc3ccccc3C=NNc3nc(C)c(N=Nc4ccc(F)cc4)s3)CC2)sc1N=Nc1ccc(F)cc1` [Compound 9g, 1,1′-(Piperazine-1,4-diyl)bis(2-(2-(((4-methyl-5-(4-fluorophenylazo)thiazol-2-yl)hydrazono)-methyl)phenoxy)ethanone)], the inhibition at 100 µM in the assay with MCF7 cell line is 88.7 ± 4.11%; with HCT116 cell line, 80.6 ± 7.04%; in assay [1], 71.1 ± 21.6%; in the assay on HEPG2 cell line, 91.8 ± 3.29%.

As for `Cc1nc(NN=Cc2ccccc2OCC(=O)N2CCN(C(=O)COc3ccccc3C=NNc3nc(C)c(N=Nc4ccc(Cl)cc4)s3)CC2)sc1N=Nc1ccc(Cl)cc1` [Compound 9h, 1,1′-(Piperazine-1,4-diyl)bis(2-(2-(((4-methyl-5-(4-chlorophenylazo)thiazol-2-yl)hydrazono)-methyl)phenoxy)ethanone)], the inhibition at 100 µM in the assay on MCF7 cell line is 81 ± 7.44%; in the assay with HCT116 cell line it was 77.7 ± 8.59%; in assay [1] it was 56 ± 23.6%; in the assay with HEPG2 cell line, 84 ± 3.07%.

In the case of `Cc1nc(NN=Cc2ccccc2OCC(=O)N2CCN(C(=O)COc3ccccc3C=NNc3nc(C)c(N=Nc4ccc([N+](=O)[O-])cc4)s3)CC2)sc1N=Nc1ccc([N+](=O)[O-])cc1` [Compound 9j, 1,1′-(Piperazine-1,4-diyl)bis(2-(2-(((4-methyl-5-(4-nitrophenylazo)thiazol-2-yl)hydrazono)-methyl)phenoxy)ethanone)], the inhibition at 100 µM turned out to be 71.4 ± 20.5% with MCF7 cell line, 87.7 ± 4.3% with HCT116 cell line, 12 ± 6.04% in assay [1] and 83.1 ± 7.22% in the assay with HEPG2 cell line.

`O=C(COc1ccc(C=NN=c2sc(-c3ccccc3)nn2-c2ccccc2)cc1)N1CCN(C(=O)COc2ccc(C=NN=c3sc(-c4ccccc4)nn3-c3ccccc3)cc2)CC1` [Compound 13a, 1,1′-(Piperazine-1,4-diyl)bis(2-(4-(((3,5-diphenyl-1,3,4-thiadiazol-2(3H)-ylidene)hydrazono)-methyl)phenoxy)ethanone)]: the inhibition at 100 µM in the assay on MCF7 cell line is 88.2 ± 1.88%; in the assay with HCT116 cell line, 78.1 ± 5.78%; in assay [1] it was 52.5 ± 14.8%; in the assay on HEPG2 cell line, 71.4 ± 4.92%.

For `O=C(COc1ccccc1C=NN=c1sc(-c2ccccc2)nn1-c1ccccc1)N1CCN(C(=O)COc2ccccc2C=NN=c2sc(-c3ccccc3)nn2-c2ccccc2)CC1` [Compound 13c, 1,1′-(Piperazine-1,4-diyl)bis(2-(2-(((3,5-diphenyl-1,3,4-thiadiazol-2(3H)-ylidene)hydrazono)-methyl)phenoxy)ethanone)], the inhibition at 100 µM in the assay on MCF7 cell line was 86.2 ± 1.83%; in the assay on HCT116 cell line, 76.4 ± 5.38%; in assay [1], 60.8 ± 3.09%; with HEPG2 cell line, 68.8 ± 12.7%.

`O=C(COc1ccccc1C=NN=c1sc(-c2ccc(Cl)cc2)nn1-c1ccccc1)N1CCN(C(=O)COc2ccccc2C=NN=c2sc(-c3ccc(Cl)cc3)nn2-c2ccccc2)CC1` [Compound 13d, 1,1′-(Piperazine-1,4-diyl)bis(2-(2-(((5-(4-chlorophenyl)-3-phenyl-1,3,4-thiadiazol-2(3H)-ylidene)-hydrazono)methyl)phenoxy)ethanone)]: the inhibition at 100 µM in the assay with MCF7 cell line came to 86.4 ± 2.56%; with HCT116 cell line it was 88.9 ± 1.38%; in assay [1], 64 ± 10.8%; in the assay on HEPG2 cell line, 80 ± 3.39%.

On to `O=C(COc1ccc(C=NN=c2[nH]c(-c3ccccc3)cs2)cc1)N1CCN(C(=O)COc2ccc(C=NN=c3[nH]c(-c4ccccc4)cs3)cc2)CC1` [Compound 15a, 1,1′-(Piperazine-1,4-diyl)bis(2-(4-(((4-phenylthiazol-2(3H)-ylidene)hydrazineylidene)methyl)-phenoxy)ethanone)], for which the inhibition at 100 µM with MCF7 cell line is 87.3 ± 1.63%; with HCT116 cell line, 78.1 ± 6.5%; in assay [1], 50.2 ± 21.5%; in the assay on HEPG2 cell line, 67.9 ± 7.03%.

As to `COc1ccc(-c2csc(=NN=Cc3ccc(OCC(=O)N4CCN(C(=O)COc5ccc(C=NN=c6[nH]c(-c7ccc(OC)cc7)cs6)cc5)CC4)cc3)[nH]2)cc1` [Compound 15b, 1,1′-(Piperazine-1,4-diyl)bis(2-(4-(((4-(4-methoxyphenyl)thiazol-2(3H)-ylidene)hydrazineylidene)-methyl)phenoxy)ethanone)], the inhibition at 100 µM was determined as 50.6 ± 10.2% in the assay on MCF7 cell line, 21.8 ± 16.5% in the assay with HCT116 cell line, 48 ± 48.5% in assay [1] and 83.4 ± 9.48% in the assay with HEPG2 cell line.

Consider `O=C(COc1ccc(C=NN=c2[nH]c(-c3cc4ccccc4oc3=O)cs2)cc1)N1CCN(C(=O)COc2ccc(C=NN=c3[nH]c(-c4cc5ccccc5oc4=O)cs3)cc2)CC1` [Compound 15e, 1,1′-(Piperazine-1,4-diyl)bis(2-(4-(((4-(coumarin-3-yl)thiazol-2(3H)-ylidene)hydrazineylidene)-methyl)phenoxy)ethanone)], for which the inhibition at 100 µM with MCF7 cell line came to 68.4 ± 7.33%; in the assay on HCT116 cell line it was 73.9 ± 4.08%; in assay [1], 68.1 ± 10.1%; with HEPG2 cell line, 74.4 ± 4.88%.

In the case of `O=C(COc1ccccc1C=NN=c1[nH]c(-c2cc3ccccc3oc2=O)cs1)N1CCN(C(=O)COc2ccccc2C=NN=c2[nH]c(-c3cc4ccccc4oc3=O)cs2)CC1` [Compound 15h, 1,1′-(Piperazine-1,4-diyl)bis(2-(2-(((4-(coumarin-3-yl)thiazol-2(3H)-ylidene)hydrazineylidene)-methyl)phenoxy)ethanone)], the inhibition at 100 µM with MCF7 cell line was determined as 46.7 ± 11.3%; with HCT116 cell line, 36.4 ± 13.8%; in assay [1] it was 44 ± 51.5%; in the assay on HEPG2 cell line, 70.1 ± 8.68%.

The inhibition is the percentage by which the read-out fell short of the control.
